Measurements reported in ChEMBL document CHEMBL2311453, “Tetrahydropyrroloquinolinone type dual inhibitors of aromatase/aldosterone synthase as a novel strategy for breast cancer patients with elevated cardiovascular risks” (J Med Chem, 2013).

Tests used:
Aromatase = target: T1, Aromatase (Homo sapiens, UniProt P11511); experiment: Inhibition of human CYP19 using [1beta-3H]androstenedione as substrate by 3H2O method
T1 sequence (P11511 whole entry): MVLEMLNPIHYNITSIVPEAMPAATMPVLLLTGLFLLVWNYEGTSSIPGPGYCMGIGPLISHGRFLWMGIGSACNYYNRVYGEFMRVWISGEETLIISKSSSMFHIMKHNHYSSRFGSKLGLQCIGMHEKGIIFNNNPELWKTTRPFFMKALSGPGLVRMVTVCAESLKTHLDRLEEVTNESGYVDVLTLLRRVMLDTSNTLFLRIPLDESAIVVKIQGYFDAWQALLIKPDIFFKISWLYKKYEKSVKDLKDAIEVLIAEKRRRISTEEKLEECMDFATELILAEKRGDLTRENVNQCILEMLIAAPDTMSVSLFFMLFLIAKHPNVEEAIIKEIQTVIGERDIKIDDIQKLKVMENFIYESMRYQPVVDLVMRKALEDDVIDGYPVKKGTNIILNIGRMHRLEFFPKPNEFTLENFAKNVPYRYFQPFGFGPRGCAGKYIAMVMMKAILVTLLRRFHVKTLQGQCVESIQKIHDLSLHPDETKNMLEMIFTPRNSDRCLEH

CYP17 = target: T2, CYP17 (Homo sapiens, UniProt P05093); experiment: Inhibition of human CYP17 expressed in Escherichia coli using progesterone as substrate at 2 uM; details: probe progesterone
T2 sequence (P05093 whole entry): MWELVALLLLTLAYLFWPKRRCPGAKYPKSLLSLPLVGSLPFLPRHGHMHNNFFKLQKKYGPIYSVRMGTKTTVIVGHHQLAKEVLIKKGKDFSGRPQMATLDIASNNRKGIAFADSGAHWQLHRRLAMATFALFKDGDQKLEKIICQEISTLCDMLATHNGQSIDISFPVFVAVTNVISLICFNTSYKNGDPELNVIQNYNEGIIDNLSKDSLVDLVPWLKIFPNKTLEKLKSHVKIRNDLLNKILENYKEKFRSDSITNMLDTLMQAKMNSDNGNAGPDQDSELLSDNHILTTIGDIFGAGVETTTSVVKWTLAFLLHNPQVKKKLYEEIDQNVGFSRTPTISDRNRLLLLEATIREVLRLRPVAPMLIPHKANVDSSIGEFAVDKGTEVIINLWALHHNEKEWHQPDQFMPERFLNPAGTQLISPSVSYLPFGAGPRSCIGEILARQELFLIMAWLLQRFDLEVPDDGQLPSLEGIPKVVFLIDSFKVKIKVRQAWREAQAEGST
Outline: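 Enzyme source was the 90000g sediment of E. coli coexpressing human CYP17 and cytochrome P450 reductase. Progesterone substrate at 25 μM, NADPH cofactor, inhibitor at 2 μM. Percent inhibition is the mean of at least two experiments (SD under 10%).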

V79MZh = experiment: Selectivity factor, ratio of IC50 for human CYP11B1 to IC50 for human CYP11B2 expressed in hamster V79MZh cells; format: cell-based
Outline: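 SF calculated as IC50(CYP11B1)/IC50(CYP11B2). Both IC50s come from V79MZh hamster fibroblasts expressing the human enzyme, with [1,2-³H]-11-deoxycorticosterone at 100 nM as substrate.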

[1] = target: T3, Cytochrome P450 11B2, mitochondrial (Homo sapiens, UniProt P19099); experiment: (§1) Inhibition of human CYP11B2 expressed in hamster V79MZh cells using [1,2-3H]-11-deoxy-corticosterone as substrate; format: cell-based
T3 sequence (P19099 whole entry): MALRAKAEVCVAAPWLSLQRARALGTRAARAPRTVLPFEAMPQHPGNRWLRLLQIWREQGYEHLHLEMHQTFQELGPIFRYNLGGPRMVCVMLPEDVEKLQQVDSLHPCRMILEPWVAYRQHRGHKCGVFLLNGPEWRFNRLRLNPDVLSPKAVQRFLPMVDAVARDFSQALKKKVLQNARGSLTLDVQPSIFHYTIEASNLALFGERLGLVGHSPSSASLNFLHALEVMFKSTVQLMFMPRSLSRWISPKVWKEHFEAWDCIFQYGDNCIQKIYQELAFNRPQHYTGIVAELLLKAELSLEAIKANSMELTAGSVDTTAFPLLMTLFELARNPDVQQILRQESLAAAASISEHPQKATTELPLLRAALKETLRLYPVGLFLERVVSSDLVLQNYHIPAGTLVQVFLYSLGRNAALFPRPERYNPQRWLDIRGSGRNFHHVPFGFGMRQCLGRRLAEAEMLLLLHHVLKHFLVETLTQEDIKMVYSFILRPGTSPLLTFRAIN
Outline: (§2)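 V79MZh hamster fibroblasts stably expressing human CYP11B1 or CYP11B2, incubated with [1,2-³H]-11-deoxycorticosterone (100 nM) and inhibitor at varying concentrations. IC50 taken as mean of at least three experiments (relative SD under 25%).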

[2] = target: T4, Cytochrome P450 11B1, mitochondrial (Homo sapiens, UniProt P15538); experiment: (§3) Inhibition of human CYP11B1 expressed in hamster V79MZh cells using [1,2-3H]-11-deoxy-corticosterone as substrate; format: cell-based; outline: as §2
T4 sequence (P15538 whole entry): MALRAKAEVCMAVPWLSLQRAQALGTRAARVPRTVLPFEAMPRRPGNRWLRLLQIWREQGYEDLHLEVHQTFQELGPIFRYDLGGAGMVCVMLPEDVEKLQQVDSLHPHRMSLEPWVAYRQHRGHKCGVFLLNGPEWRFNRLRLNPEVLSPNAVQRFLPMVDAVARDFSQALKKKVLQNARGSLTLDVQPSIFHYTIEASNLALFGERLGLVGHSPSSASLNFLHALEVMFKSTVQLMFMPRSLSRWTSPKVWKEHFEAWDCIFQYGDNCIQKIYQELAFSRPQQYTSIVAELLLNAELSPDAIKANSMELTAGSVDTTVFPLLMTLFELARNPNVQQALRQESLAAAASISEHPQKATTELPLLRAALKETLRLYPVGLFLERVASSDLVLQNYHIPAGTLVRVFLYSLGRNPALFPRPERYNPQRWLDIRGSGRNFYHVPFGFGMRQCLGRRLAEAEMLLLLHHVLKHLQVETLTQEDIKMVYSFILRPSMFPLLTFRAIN

CYP11B2 = target: T5, CYP11B2 (Homo sapiens, UniProt P19099); experiment: as §1; format: cell-based; details: human, hamster V79MZh cells expressing human CYP11B2, probe [1,2-3H]-11-deoxy-corticosterone; outline: as §2
T5 sequence (P19099 whole entry): T3 sequence (P19099 whole entry)

CYP11B1 = target: T6, CYP11B1 (Homo sapiens, UniProt P15538); experiment: as §3; format: cell-based; details: human, hamster V79MZh cells expressing human CYP11B1, probe [1,2-3H]-11-deoxy-corticosterone; outline: as §2
T6 sequence (P15538 whole entry): T4 sequence (P15538 whole entry)

CYP19 (aromatase) = target: T7, CYP19 (aromatase) (Homo sapiens, UniProt P11511); experiment: Inhibition of human CYP19 using [1beta-3H]androstenedione as substrate at 500 nM by 3H2O method; details: probe [1beta-3H]androstenedione
T7 sequence (P11511 whole entry): T1 sequence (P11511 whole entry)
Outline: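 Human placental microsomes as CYP19 source. [1β-³H]androstenedione substrate at 500 nM, activity read by ³H₂O release. IC50 is the mean of at least three experiments (relative SD under 25%).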

Compound	IC50 (Aromatase) [µM]	inhibition at 2 µM (CYP17) [%]	IC50 [1] [µM]	IC50 [2] [µM]	IC50 (CYP11B2) [µM]	IC50 (CYP11B1) [µM]	inhibition at 500 nM (CYP19 (aromatase)) [%]	Ratio IC50 (V79MZh)
O=C1CCc2cc(C(O)c3ccncc3)cc3c2N1CC3 (stereo not drawn)	> 5	< 3	0.563	0.347				0.6
O=C1CCc2cc(C(C3CC3)n3ccnc3)cc3c2N1CC3 (stereo not drawn)		41			0.024	0.0022		0.1
O=C1CCc2cc(Cc3ccncc3)cc3c2N1CC3	2.13	8	0.204	0.224				1.1
COc1cccc(C(c2ccncc2)c2cc3c4c(c2)CCN4C(=O)CC3)c1 (stereo not drawn)	0.059	50	0.139	2.54				18
O=C1CCc2cc(Cc3cccnc3)cc3c2N1CC3	3.34	< 3	0.074	0.016				0.2
C=C(c1cccnc1)c1cc2c3c(c1)CCN3C(=O)CC2	> 5	< 3	0.468	0.041				0.1
COc1ccccc1C(c1ccncc1)c1cc2c3c(c1)CCN3C(=O)CC2 (stereo not drawn)	0.081	33	0.128	0.276				2.2

Second part, led by results:

IC50 (Aromatase) [µM]	inhibition at 2 µM (CYP17) [%]	IC50 [1] [µM]	IC50 [2] [µM]	IC50 (CYP11B2) [µM]	IC50 (CYP11B1) [µM]	inhibition at 500 nM (CYP19 (aromatase)) [%]	Compound	Ratio IC50 (V79MZh)
		0.0011	0.715			18	O=C1CCc2cc(-c3cccnc3)cc3c2N1CC3	650
0.032	46	0.041	1.34				Cc1cccc(C(c2ccncc2)c2cc3c4c(c2)CCN4C(=O)CC3)c1 (stereo not drawn)	33
0.116	55	0.056	0.088				O=C1CCc2cc(C(c3ccncc3)c3ccc(F)cc3)cc3c2N1CC3 (stereo not drawn)	1.6
> 5	< 3	0.037	0.004				CC(c1cccnc1)c1cc2c3c(c1)CCN3C(=O)CC2 (stereo not drawn)	0.1
